Reference: ChEMBL document CHEMBL3393037, “Design, synthesis, and biological evaluation of aminothiazole derivatives against the fungal pathogens Histoplasma capsulatum and Cryptococcus neoformans” (Bioorg Med Chem, 2015)
Values after ≈ are worked out from the molar mass of the structure shown.

Experiments:
[1] = Antifungal activity against Histoplasma capsulatum G217B ATCC 26032 assessed as inhibition of visible growth after 5 days; type: functional
Method in brief: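 Wild-type G217B yeasts kept in HMM at 37 °C under 5% CO2. Wells held 2×10^5 yeasts (hemocytometer count) with a two-fold dilution series from 40 to 0.078 µM, at 1% DMSO in the top dilution. Plates were agitated twice daily and growth followed by A595 over 5 days. MIC is the lowest concentration with no visible growth on visual inspection of the plates.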

[2] = system: Cryptococcus neoformans; assay: Antifungal activity against Cryptococcus neoformans MATalpha serotype A strain H99 assessed as inhibition of visible growth after 5 days; type: functional; settings: MATalpha serotype A strain H99, 120 h
[3] = Selectivity index, ratio of MIC50 for human HepG2 cells to MIC50 for Histoplasma capsulatum strain G217B ATCC 26032
[4] = Cytotoxicity against human HepG2 cells after 72 hrs by crystal violet staining method; type: cell-based; settings: for CC50 at 72 h: read-out: MIC50
Method in brief: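 HepG2 cells in MEM with 10% FBS and 2 mM L-glutamine were seeded at 1×10^4 per well and left to adhere overnight. Compound was added at 0.3 to 80 µM for 72 h. Cells were fixed in 3% paraformaldehyde, stained with 0.1% crystal violet, and the dye taken up in 10% acetic acid and read at A590. Values were normalised to DMSO-matched controls, in triplicate.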

[5] = Cytotoxicity against mouse P388D1 […] cells after 48 hrs by crystal violet staining method; type: cell-based; settings: P388D1, 48 h

SMILES	MIC [1] [µM]	MIC50 [1] [µM]	other results
O=C(CCC1CCCCC1)Nc1ncc(Cc2ccc3ccccc3c2)s1	> 20	> 10	
O=C(CC1CCCCC1)Nc1ncc(-c2ccccc2)s1	> 20	> 10	
O=C(CCC1CCCCC1)Nc1ncc(Cc2ccccc2Cl)s1	2.5 (≈ 0.907 µg/mL)	0.9 (≈ 0.327 µg/mL)	MIC [2]: > 20 µM; MIC50 [2]: > 10 µM
O=C(Nc1ncc(-c2ccccc2)s1)C1CCCCC1	> 20	> 10	
O=C(Nc1ncc(Cc2ccccc2)s1)C12CC3CC(CC(C3)C1)C2	10 (≈ 3.53 µg/mL)	5 (≈ 1.76 µg/mL)	
O=C(Nc1ncc(Cc2ccc3ccccc3c2)s1)c1ccccc1	> 20	> 10	
O=C(Nc1nc(C23CC4CC(CC(C4)C2)C3)cs1)C1CCCC1	20 (≈ 6.61 µg/mL)	7.4 (≈ 2.45 µg/mL)	
O=C(CCC1CCCCC1)Nc1ncc(Cc2cccc(C(F)(F)F)c2)s1	> 20	> 10	
O=C(Nc1ncc(Cc2cccc3ccccc23)s1)C12CC3CC(CC(C3)C1)C2	> 20	> 10	
O=C(Nc1ncc(Cc2ccccc2)s1)c1cnc(-c2cccs2)s1	> 20	> 10	
O=C(CC1CCCCC1)Nc1nc(C23CC4CC(CC(C4)C2)C3)cs1	> 20	> 10	
O=C(CCC1CCCCC1)Nc1nnc(Cc2ccccc2)s1	> 20	> 10	
O=C(Nc1ncc(Cc2cccc3ccccc23)s1)C1CCCC1	1.3 (≈ 0.437 µg/mL)	0.8 (≈ 0.269 µg/mL)	MIC [2]: 1.3 µM (≈ 0.437 µg/mL); MIC50 [2]: 0.8 µM (≈ 0.269 µg/mL); Ratio [3]: >57; CC50 at 72 h [4]: > 40 µM
Cc1nc(NC(=O)CCC2CCCCC2)sc1Cc1ccccc1	> 20	> 10	
O=C(Nc1ncc(Cc2ccccc2)s1)C1CCOCC1	> 20	> 10	
O=C(CCC1CCCCC1)Nc1ncc(Cc2cccc(F)c2)s1	2.5 (≈ 0.866 µg/mL)	0.8 (≈ 0.277 µg/mL)	MIC [2]: > 20 µM; MIC50 [2]: > 10 µM; Ratio [3]: 57; CC50 at 72 h [4]: 40 µM
CC(C)C(=O)Nc1ncc(CC2CCCCC2)s1	> 20	> 10	

SMILES	MIC [1] [µM]	MIC50 [1] [µM]	other results
O=C(CC1CCCCC1)Nc1ncc(Cc2cccc3ccccc23)s1	0.6 (≈ 0.219 µg/mL)	0.4 (≈ 0.146 µg/mL)	MIC [2]: > 20 µM; MIC50 [2]: > 10 µM; Ratio [3]: 92; CC50 at 72 h [4]: 37 µM
O=C(Nc1ncc(Cc2ccc3ccccc3c2)s1)C1CCCCC1	> 20	> 10	
Cc1cccc(Cc2cnc(NC(=O)C3CCC3)s2)c1		2.5 (≈ 0.716 µg/mL)	MCC at 72 h ([4]; read-out: MIC): 20 µM
CC(C)C(=O)Nc1ncc(Cc2ccc3ccccc3c2)s1	20 (≈ 6.21 µg/mL)	4.5 (≈ 1.4 µg/mL)	
CC(C)C(=O)Nc1nc(C23CC4CC(CC(C4)C2)C3)cs1	> 20	> 10	
O=C(Nc1nc(C23CC4CC(CC(C4)C2)C3)cs1)c1ccccc1	10 (≈ 3.38 µg/mL)	3.1 (≈ 1.05 µg/mL)	MIC [2]: 20 µM (≈ 6.77 µg/mL); MIC50 [2]: 8.3 µM (≈ 2.81 µg/mL)
COc1ccc(Cc2cnc(NC(=O)/C=C/c3ccco3)s2)cc1	> 20	> 10	
O=C(CCC1CCCCC1)Nc1ncc(Cc2ccccc2F)s1	2.5 (≈ 0.866 µg/mL)	1 (≈ 0.346 µg/mL)	MIC [2]: > 20 µM; MIC50 [2]: > 10 µM
O=C(CC1CCCCC1)Nc1ncc(Cc2ccc3ccccc3c2)s1	20 (≈ 7.29 µg/mL)	5.7 (≈ 2.08 µg/mL)	
Nc1ncc(Cc2ccccc2)s1	> 20	> 10	
O=C(Nc1ncc(Cc2cccc3ccccc23)s1)C1CCCCC1	0.6 (≈ 0.21 µg/mL)	0.4 (≈ 0.14 µg/mL)	MIC [2]: 0.6 µM (≈ 0.21 µg/mL); MIC50 [2]: 0.4 µM (≈ 0.14 µg/mL); Ratio [3]: 97; IC50 [5]: 54 µM; CC50 at 72 h [4]: 39 µM
O=C(Nc1nc(C23CC4CC(CC(C4)C2)C3)cs1)C1CCCCC1	5 (≈ 1.72 µg/mL)	2.5 (≈ 0.861 µg/mL)	MIC [2]: > 20 µM; MIC50 [2]: > 10 µM
O=C(/C=C/C1CCCCC1)Nc1ncc(Cc2ccccc2)s1	> 20	> 10	
O=C(Nc1ncc(Cc2ccccc2)s1)C(F)(F)F	> 20	> 10	
CC(C)C(=O)Nc1ncc(Cc2ccccc2)s1	20 (≈ 5.21 µg/mL)	6.7 (≈ 1.74 µg/mL)	
O=C(Nc1ncc(CC2CCCCC2)s1)C1CCCCC1	2.5 (≈ 0.766 µg/mL)	0.7 (≈ 0.215 µg/mL)	MIC [2]: > 20 µM; MIC50 [2]: > 10 µM
O=C(Nc1ncc(Cc2ccccc2)s1)C1CCSCC1	10 (≈ 3.18 µg/mL)	4.8 (≈ 1.53 µg/mL)	
